Sampled rows, rich in hits. Any-hit rate of the full collection: about 3.1%.
HCV core dimer: blocks dimerization of HCV core protein | TR-FRET GST/Flag-core106 dimerization, 1536-well | inhibition, % at 5 µM | actives 0.33% (n = 300,000);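 active means inhibition above the mean of all tested compounds plus 3 SD, set per screening campaign, cut at about 45% in these data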
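Assay system: GST-tagged and Flag-tagged HCV core protein residues 1-106 / Times: compound-protein-antibody incubation 4 h at 22.5 °C / Signal: time-resolved FRET, ex 340 nm, em 617 and 671 nm / Evaluation: % inhibition based on acceptor/donor emission ratio / Benchmarks: wells lacking GST-core106 and wells with excess unlabelled core106 / Repeats: singlicate, one well per compound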
IMP-1 inh: inhibitors of Pseudomonas aeruginosa IMP-1 metallo-beta-lactamase; purified IMP-1, nitrocefin hydrolysis, epi-absorbance fluorescence; inhibition, % at 5.6 µM; actives 0.45% (n = 290,000); AID 1556;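 active means inhibition above the mean plus 3 SD of all compounds in the same screening run, cut at about 4.5% in these data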
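System: Purified IMP-1 | Read-out basis: Percent enzyme inhibition | Controls: IMP-1 with DMSO as 0%, enzyme-free DMSO as 100% | Replicates: One well per compound | Doses: 5.6 µM nominal single concentration | Detection: Epi-absorbance fluorescence, 480 nm excitation, 530 nm emission | Incubation: 25 °C, 15 min preincubation, 25 min reaction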
SUMO HTRF inh: inhibitors of human SUMOylation (UBC9); inhibition, % at 35 µM; HTRF SUMOylation assay, SAE1/SAE2 + UBC9, in vitro; P63279; actives 0.36% (n = 290,000); AID 2006; in the data active means inhibition above about 50%, passing the limit was not always enough
Target sequence (P63279 whole entry, looked up): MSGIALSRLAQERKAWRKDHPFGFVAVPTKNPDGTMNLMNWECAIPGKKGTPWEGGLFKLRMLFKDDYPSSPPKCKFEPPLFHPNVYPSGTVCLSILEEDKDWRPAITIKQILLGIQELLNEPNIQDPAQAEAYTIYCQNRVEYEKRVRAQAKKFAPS
HCV NS3 hel inh: HCV NS3 helicase inhibition; NS3 helicase DNA unwinding, Cy5 molecular beacon fluorescence; inhibition, % at 10.9 µM; actives 0.56% (n = 290,000); AID 1800;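 active means inhibition above the mean of all tested compounds plus 3 SD, set per campaign, cut at about 35% in these data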
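test system = hepatitis C virus NS3 helicase domain fragment enzyme | reagent = annealed dual-labelled DNA beacon duplex, ATP-started | times = 1 h at 25 °C | detection = Cy5 fluorescence, 0 and 60 min reads | read-out basis = percent inhibition from t60/t0 fluorescence ratio | control set = DMSO and thioflavine S | replication = one well per compound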
VIM-2 inhibitor: blocks Pseudomonas aeruginosa VIM-2 metallo-beta-lactamase; purified VIM-2, nitrocefin hydrolysis, epi-absorbance fluorescence; inhibition, % at 5.6 µM; actives 0.89% (n = 290,000);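 active means inhibition above the mean of all tested compounds plus 3 SD, cutoff set per screening run, cut at about 7.5% in these data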;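 further: red hydrolysis product quenches plate fluorescence so inhibitors raise well fluorescence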
PHOSPHO1 inh: blocks human PHOSPHO1 phosphatase activity; Q8TCT1; recombinant PHOSPHO1, absorbance phosphatase assay; inhibition, % at 13.3 µM; actives 1.1% (n = 290,000); AID 1565; in the data active means inhibition above about 60%
Target sequence (Q8TCT1 whole entry, looked up): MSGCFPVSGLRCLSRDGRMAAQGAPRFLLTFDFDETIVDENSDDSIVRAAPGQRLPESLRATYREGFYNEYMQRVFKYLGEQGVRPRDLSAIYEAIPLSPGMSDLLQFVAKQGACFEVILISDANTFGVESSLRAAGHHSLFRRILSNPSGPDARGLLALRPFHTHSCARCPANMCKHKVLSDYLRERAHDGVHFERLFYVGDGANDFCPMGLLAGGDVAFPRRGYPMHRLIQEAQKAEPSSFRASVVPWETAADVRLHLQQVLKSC
NS3 helicase cf: HCV NS3 helicase inhibition, confirmation assay; shares compounds with HCV NS3 hel inh; actives 31% (n = 1,600); NS3 helicase DNA unwinding, Cy5 molecular beacon fluorescence; AID 1943; inhibition, % at 10.9 µM;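 active means inhibition above the mean of all tested compounds plus 3 SD, cutoff set per campaign, cut at about 36% in these data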
DNA FID counter: counter-screen for HCV NS3 helicase inhibitors: DNA intercalator displacement; DNA fluorescent intercalator displacement, fluorescence; actives 4% (n = 1,600); inhibition, % at 7.9 µM; AID 1945; shares compounds with HCV NS3 hel inh; in the data active means inhibition above about 37%;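 further: higher means more displacement of ethidium bromide from the DNA hairpin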
DNA FID DR: counter-screen for HCV NS3 helicase inhibitors: DNA intercalator displacement dose response. shares compounds with HCV NS3 hel inh. IC50, µM. 120 tested, under 10 active. AID 2172. fluorescent intercalator displacement from DNA, fluorescence; call rule not given here
Hits are given with their value; 0 = inactive; ? = inconclusive; - = no result shown.

SMILES | HCV core dimer | IMP-1 inh | SUMO HTRF inh | HCV NS3 hel inh | VIM-2 inhibitor | PHOSPHO1 inh | NS3 helicase cf | DNA FID counter | others
Cc1ccc(/C(O)=C2/C(=O)C(=O)N(c3ccccn3)C2c2ccc([N+](=O)[O-])cc2)cc1 (stereo unspecified) | 0 | 0 | 0 | 36 | 0 | 0 | 0 | 0
COc1ccc(S(=O)(=O)/N=C2/NC(=O)/C(=C/c3ccco3)S2)cc1 | 0 | 0 | 0 | 37 | 0 | 0 | 78 | 0 | DNA FID DR=0
CCN(C(=S)NCCOC)c1cccc2ccccc12 | 0 | 0 | 0 | 44 | 0 | 0 | 0 | 0
O=C(O)CC(C(=O)O)N1C(=O)/C(=C/c2ccc(-c3nc4ccccc4s3)o2)SC1=S (stereo unspecified) | 0 | 5.6 | 0 | 67 | 0 | 0 | 67 | 0
O=C(NC(Cc1ccccc1)C(=O)O)/C(=C\c1ccc(Br)cc1)NC(=O)c1ccc(Br)o1 (stereo unspecified) | 0 | 0 | 0 | 0 | 0 | 0 | - | -
O=C1CCCCCN1Cc1nnc(SCc2nc3ccccc3s2)n1-c1ccccn1 | 0 | 0 | 0 | 0 | 0 | 0 | - | -
CC1=Nc2ccccc2/C1=C/c1c(N)n2c(S(=O)(=O)CC(C)C)nsc2nc1=O | - | 0 | 0 | 36 | 0 | 0 | 54 | 0
Cc1ccc(NC(=O)CSc2nnc(C)n2-c2ccccc2)cc1 | 0 | 0 | 0 | 0 | 0 | 0 | - | -
Cc1ccc2nc(N3C(=O)C(O)=C(C(=O)c4ccc(C)o4)C3c3cccc(O)c3)sc2c1 (stereo unspecified) | 0 | 0 | 0 | 44 | 0 | 0 | 106 | 0
Cc1ccc(/C(O)=C2/C(=O)C(=O)N(c3ccccn3)C2c2cccc([N+](=O)[O-])c2)cc1 (stereo unspecified) | 0 | 0 | 0 | 48 | 0 | 0 | 0 | 0
CCC(=O)Nc1sccc1C(=O)OC | 0 | 0 | 0 | 0 | 0 | 0 | - | -
Cc1cc(=O)oc2cc(OCC(=O)NC(Cc3c[nH]c4ccc(O)cc34)C(=O)O)c(Cl)cc12 (stereo unspecified) | 0 | 0 | 0 | 40 | 0 | 0 | 0 | 0
Cn1c(=O)c2c(ncn2Cc2ccccc2)n(C)c1=O | 0 | 0 | 0 | 0 | 0 | 0 | - | -
COc1cccc2c1NC(C(=O)O)C1CC=CC21 (stereo unspecified) | 0 | 0 | 95 | 58 | 9.5 | 0 | 93 | 0
O=C1c2cccc3c(N4CCCCC4)ccc(c23)C(=O)N1c1cccc(O)c1 | 0 | 0 | 0 | 0 | 0 | 0 | - | -
CN(CC(=O)Nc1cccc(F)c1)C(=O)c1ccccc1Cc1ccccc1 | 0 | - | - | - | - | - | - | -
Cc1nn2cnnc2c(C)c1Cc1ccc(Cl)cc1 | 0 | 0 | 0 | 0 | 0 | 0 | - | -
CNC(C)C#Cc1ccc2sc3cccc(OC)c3c(=O)c2c1 (stereo unspecified) | 0 | 0 | 0 | 39 | 0 | 0 | 0 | 0
CNC(=O)c1c(NC(=O)CCS(=O)(=O)c2ccc(F)cc2)sc(C)c1C | 0 | - | - | - | - | - | - | -
Nc1c(C(=O)NCC2CCCO2)sc2nc3c(c(-c4ccco4)c12)CC/C3=C\c1ccco1 (stereo unspecified) | - | 0 | ? | 51 | 0 | 0 | 88 | 0 | DNA FID DR=0
CCOC(=O)C1=C(O)/C(=C/c2ccc(OCC(=O)O)c(OC)c2)SC1=Nc1ccc(OC)cc1 | 0 | 0 | 0 | 36 | 0 | 0 | 42 | 0
C=CCn1c(SCCC)nc2sc3c(c2c1=O)CCc1ccccc1-3 | 0 | 0 | 0 | 60 | 0 | 0 | 0 | 0
COCCNC(=S)N=Nc1c(O)[nH]c2ccc([N+](=O)[O-])cc12 | 0 | 0 | 0 | 0 | 0 | 0 | - | -
CCC(=Nc1ccc(N)cc1)C1=C(O)C(C(=O)OC)C(C)(C)CC1=O (stereo unspecified) | 0 | 0 | 0 | 47 | 0 | 0 | 0 | 0
Cc1ccc(S(=O)(=O)N(C)C)cc1NC(=O)COC(=O)CNC(=O)c1cccs1 | 0 | - | - | - | - | - | - | -
SMILES | HCV core dimer | IMP-1 inh | SUMO HTRF inh | HCV NS3 hel inh | VIM-2 inhibitor | PHOSPHO1 inh | NS3 helicase cf | DNA FID counter | others
CC(/C=C1\SC(=S)N(CCCC(=O)Nc2ccc(C(=O)O)c(O)c2)C1=O)=C\c1ccccc1 | 0 | 0 | 0 | 73 | 0 | 0 | 73 | 69
Cc1cc(C)cc(C(=O)NCCCN2CCOCC2)c1 | 0 | 0 | 0 | 0 | 0 | 0 | - | -
COc1ccc(-n2c(NC(=O)c3ccc(Br)o3)c(C#N)c3nc4ccccc4nc32)cc1 | - | 0 | - | 0 | 0 | 0 | - | -
O=c1[nH]n2c(=O)c3c([nH]c2c1N=Nc1cccc(C(F)(F)F)c1)CCCC3 | 0 | 0 | 0 | 64 | 0 | 0 | 79 | 0
O=C(c1cccc([N+](=O)[O-])c1)N1CCCC(C(=O)N2CCc3ccccc3C2)C1 (stereo unspecified) | 0 | 0 | 0 | 0 | 0 | 0 | - | -
O=C(O)CC(C(=O)O)N1C(=O)/C(=C/C=C/c2ccco2)SC1=S (stereo unspecified) | 0 | 0 | - | 74 | 0 | 0 | 87 | 0
CCN(CC)C(=O)c1cc2c(=O)n3ccccc3nc2s1 | 0 | 0 | 0 | 0 | 0 | 0 | - | -
Cc1c(C(=O)NNC(=S)Nc2ccc(S(N)(=O)=O)cc2)oc2ccccc12 | 0 | 0 | 0 | 38 | 0 | 0 | 0 | 0
O=C(Cc1cccs1)NCc1cccs1 | 0 | 0 | 0 | 0 | 0 | 0 | - | -
Cc1nnc(SCC2=C(C(=O)O)N3C(=O)C(NC(=O)C(C)n4nc(C(F)(F)F)cc4C)C3SC2)s1 (stereo unspecified) | 0 | 0 | 0 | 40 | 0 | 0 | 0 | 0
CC1=C(C)Cc2c(OC(=O)c3ccccc3)ccc(OC(=O)c3ccccc3)c2C1 | 0 | 0 | 0 | 0 | 0 | 0 | 0 | 0
COc1ccc(/C=C(\C#N)C(=O)Nc2cccc3ncccc23)cc1OC | 0 | 0 | 0 | 0 | 0 | 0 | - | -
Cc1ccc(C(=O)CN(CCC(=O)O)C(=O)c2ccncc2)cc1 | 0 | - | - | - | - | - | - | -
O=c1cc(-c2ccc([N+](=O)[O-])cc2)nc2cc(-c3ccc(Cl)cc3)[nH]n12 | 0 | 0 | 0 | 48 | 0 | 0 | 0 | 0
Cc1ccc(-c2cc(C(=O)O)c3cc(Br)ccc3n2)s1 | - | 0 | 0 | 38 | 0 | 0 | 37 | 0
COc1ccc(/C=C2\SC(=S)N(CCC(=O)Nc3cccc(C(=O)O)c3)C2=O)cc1 | 0 | 0 | 0 | 39 | 0 | 0 | 52 | 0
COc1ccc2c(Cl)c(C(=O)N/N=C/c3ccncc3)sc2c1 | 0 | 0 | 0 | 0 | 0 | 0 | - | -
Cc1cccc(NC(=O)CN2C(=O)N/C(=C\c3cccn3-c3cccc(C(=O)O)c3)C2=O)c1 | 0 | 0 | 0 | 37 | 0 | 0 | 0 | 0
O=C(N/N=C/c1ccncc1)c1cccc(N/N=C/c2ccncc2)c1 | 0 | 0 | 0 | 0 | 0 | 0 | - | -

Assay outcomes deposited in PubChem by several laboratories.
